# Measurements from PMC10582678 (Clinical and Translational Science, 2023).
# Test: Safety, adverse events, single ascending dose
# Type: in vivo, human
# Settings: for AEs / Decreased leukocyte count / Decreased neutrophil count / Increased ALT / Increased blood cholesterol / Increased blood triglycerides / Abdominal discomfort / Constipation / Decreased lymphocyte count / Dermatitis allergic / Dyspepsia / Increased AST / Increased blood bilirubin / Increased blood creatinine / Lethargy / Mouth ulceration / Oropharyngeal pain / Sinus arrythmia / Treatment discontinuation due to AEs / Upper respiratory tract infection: n (%)
# Outline: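 Safety was monitored by vital signs, clinical laboratory tests, physical examination, 12-lead ECG, AEs and SAEs. AEs were coded with MedDRA 23.1 and graded by CTCAE 5.0. Subjects were discharged 6 days after the last dose, with a follow-up visit 8–14 days after the last dose. The safety set comprised randomized subjects who received active drug or placebo and had post-dose safety data.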
# [1] = 27 subjects who received SAD 100 to 800 mg
smiles,measurement,setting,value
"N#CN1C[C@H](n2nc(-c3ccc(Oc4ccc(Cl)cn4)cc3)c(C(N)=O)c2N)CCC12CC2 [SN1011, 5-amino-3-(4-((5-chloro-2-pyridinyl)oxy)phenyl)-1-((6R)-4-cyano-4-azaspiro[2.5]octan-6-yl)-1H-pyrazole-4-carboxamide]",blood triglycerides increased,[1],18.5%
same,neutrophil count decreased,[1],14.8%
same,number of AEs,[1],13
same,subjects who experienced AEs,[1],33.3%
same,white blood cell count decreased,[1],7.4%
same,AEs,"SAD 100 mg, any grade",0
same,Decreased leukocyte count,"SAD 100 mg, any grade",0
same,Decreased neutrophil count,"SAD 100 mg, any grade",0
same,Increased ALT,"SAD 100 mg, any grade",0
same,Increased blood cholesterol,"SAD 100 mg, any grade",0
same,Increased blood triglycerides,"SAD 100 mg, any grade",0
same,Abdominal discomfort,SAD 100 mg,0
same,Constipation,SAD 100 mg,0
same,Decreased lymphocyte count,SAD 100 mg,0
same,Dermatitis allergic,SAD 100 mg,0
same,Dyspepsia,SAD 100 mg,0
same,Increased AST,SAD 100 mg,0
same,Increased blood bilirubin,SAD 100 mg,0
same,Increased blood creatinine,SAD 100 mg,0
same,Lethargy,SAD 100 mg,0
same,Mouth ulceration,SAD 100 mg,0
same,Oropharyngeal pain,SAD 100 mg,0
same,Sinus arrythmia,SAD 100 mg,0
same,Treatment discontinuation due to AEs,SAD 100 mg,0
same,Upper respiratory tract infection,SAD 100 mg,0
same,AEs,"SAD 200 mg, any grade",2 (33.3)
same,Decreased leukocyte count,"SAD 200 mg, any grade",0
same,Decreased neutrophil count,"SAD 200 mg, any grade",0
same,Increased ALT,"SAD 200 mg, any grade",1 (16.7)
same,Increased blood cholesterol,"SAD 200 mg, any grade",1 (16.7)
same,Increased blood triglycerides,"SAD 200 mg, any grade",2 (33.3)
same,Abdominal discomfort,SAD 200 mg,0
same,Constipation,SAD 200 mg,0
same,Decreased lymphocyte count,SAD 200 mg,0
same,Dermatitis allergic,SAD 200 mg,0
same,Dyspepsia,SAD 200 mg,0
same,Increased AST,SAD 200 mg,0
same,Increased blood bilirubin,SAD 200 mg,0
same,Increased blood creatinine,SAD 200 mg,0
same,Lethargy,SAD 200 mg,0
same,Mouth ulceration,SAD 200 mg,0
same,Oropharyngeal pain,SAD 200 mg,0
same,Sinus arrythmia,SAD 200 mg,0
same,Treatment discontinuation due to AEs,SAD 200 mg,0
same,Upper respiratory tract infection,SAD 200 mg,0
same,AEs,"SAD 400 mg, any grade",2 (33.3)
same,Decreased leukocyte count,"SAD 400 mg, any grade",0
same,Decreased neutrophil count,"SAD 400 mg, any grade",0
same,Increased ALT,"SAD 400 mg, any grade",0
same,Increased blood cholesterol,"SAD 400 mg, any grade",0
same,Increased blood triglycerides,"SAD 400 mg, any grade",2 (33.3)
same,Abdominal discomfort,SAD 400 mg,0
same,Constipation,SAD 400 mg,0
same,Decreased lymphocyte count,SAD 400 mg,0
same,Dermatitis allergic,SAD 400 mg,0
same,Dyspepsia,SAD 400 mg,0
same,Increased AST,SAD 400 mg,0
same,Increased blood bilirubin,SAD 400 mg,0
same,Increased blood creatinine,SAD 400 mg,0
same,Lethargy,SAD 400 mg,0
same,Mouth ulceration,SAD 400 mg,0
same,Oropharyngeal pain,SAD 400 mg,0
same,Sinus arrythmia,SAD 400 mg,0
same,Treatment discontinuation due to AEs,SAD 400 mg,0
same,Upper respiratory tract infection,SAD 400 mg,0
same,AEs,"SAD 600 mg, any grade",3 (50.0)
same,Decreased leukocyte count,"SAD 600 mg, any grade",1 (16.7)
same,Decreased neutrophil count,"SAD 600 mg, any grade",3 (50.0)
same,Increased ALT,"SAD 600 mg, any grade",0
same,Increased blood cholesterol,"SAD 600 mg, any grade",0
same,Increased blood triglycerides,"SAD 600 mg, any grade",0
same,Abdominal discomfort,SAD 600 mg,0
same,Constipation,SAD 600 mg,0
same,Decreased lymphocyte count,SAD 600 mg,0
same,Dermatitis allergic,SAD 600 mg,0
same,Dyspepsia,SAD 600 mg,0
same,Increased AST,SAD 600 mg,0
same,Increased blood bilirubin,SAD 600 mg,0
same,Increased blood creatinine,SAD 600 mg,0
same,Lethargy,SAD 600 mg,0
same,Mouth ulceration,SAD 600 mg,0
same,Oropharyngeal pain,SAD 600 mg,0
same,Sinus arrythmia,SAD 600 mg,0
same,Treatment discontinuation due to AEs,SAD 600 mg,0
same,Upper respiratory tract infection,SAD 600 mg,0
same,AEs,"SAD 800 mg, any grade",2 (33.3)
same,Decreased leukocyte count,"SAD 800 mg, any grade",1 (16.7)
same,Decreased neutrophil count,"SAD 800 mg, any grade",1 (16.7)
same,Increased ALT,"SAD 800 mg, any grade",0
same,Increased blood cholesterol,"SAD 800 mg, any grade",0
same,Increased blood triglycerides,"SAD 800 mg, any grade",1 (16.7)
same,Abdominal discomfort,SAD 800 mg,0
same,Constipation,SAD 800 mg,0
same,Decreased lymphocyte count,SAD 800 mg,0
same,Dermatitis allergic,SAD 800 mg,0
same,Dyspepsia,SAD 800 mg,0
same,Increased AST,SAD 800 mg,0
same,Increased blood bilirubin,SAD 800 mg,0
same,Increased blood creatinine,SAD 800 mg,0
same,Lethargy,SAD 800 mg,0
same,Mouth ulceration,SAD 800 mg,0
same,Oropharyngeal pain,SAD 800 mg,0
same,Sinus arrythmia,SAD 800 mg,0
same,Treatment discontinuation due to AEs,SAD 800 mg,0
same,Upper respiratory tract infection,SAD 800 mg,0
same,Abdominal discomfort,"SAD All SN1011, N = 27",0
same,Constipation,"SAD All SN1011, N = 27",0
same,Decreased leukocyte count,"SAD All SN1011, N = 27",2 (7.4)
same,Decreased lymphocyte count,"SAD All SN1011, N = 27",0
same,Decreased neutrophil count,"SAD All SN1011, N = 27",4 (14.8)
same,Dermatitis allergic,"SAD All SN1011, N = 27",0
same,Dyspepsia,"SAD All SN1011, N = 27",0
same,Increased ALT,"SAD All SN1011, N = 27",1 (3.7)
same,Increased AST,"SAD All SN1011, N = 27",0
same,Increased blood bilirubin,"SAD All SN1011, N = 27",0
same,Increased blood cholesterol,"SAD All SN1011, N = 27",1 (3.7)
same,Increased blood creatinine,"SAD All SN1011, N = 27",0
same,Increased blood triglycerides,"SAD All SN1011, N = 27",5 (18.5)
same,Lethargy,"SAD All SN1011, N = 27",0
same,Mouth ulceration,"SAD All SN1011, N = 27",0
same,Oropharyngeal pain,"SAD All SN1011, N = 27",0
same,Sinus arrythmia,"SAD All SN1011, N = 27",0
same,Treatment discontinuation due to AEs,"SAD All SN1011, N = 27",0
same,Upper respiratory tract infection,"SAD All SN1011, N = 27",0
